Test results reported in ChEMBL document CHEMBL2062525, “Substituted 3-(5-imidazo[2,1-b]thiazolylmethylene)-2-indolinones and analogues: synthesis, cytotoxic activity, and study of the mechanism of action” (J Med Chem, 2012).
The source made the active and inactive calls.

Experiments:
[1] = Inhibition of bovine brain tubulin assembly after 20 mins; set-up: species or system Bos taurus
[2] = Cytotoxicity against human breast cancer cells after 48 hrs; assay type: functional; details: Cancer cell lines
Method in brief: (§1)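 NCI 60-cell panel subpanel lines; compounds first screened at a single 10−5 M, then those passing threshold tested in five-concentration assay over 10−9 to 10−4 M (some to 10−3 M), 48 h exposure. Growth relative to untreated control measured as cell protein; GI50, TGI and LC50 derived; some values are means of two experiments.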

HT-29 [3] = assay: Induction of apoptosis in human HT-29 cells assessed as nuclear fragmentation by propidium iodide staining method; assay type: functional, cell-based
Method in brief: (§2)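 HT-29 cells on glass coverslips (1×10^4 cells/cm2), treated 24 h; fixed in 3% paraformaldehyde, ethanol-permeabilized; nuclei stained with PI and viewed by laser scanning confocal microscopy for chromatin condensation and nuclear fragmentation; representative of three experiments.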

Bos taurus = organism: Bos taurus; assay: Displacement of [3H]colchicine from bovine brain tubulin at 5 uM after 10 mins
[4] = target: Mitogen-activated protein kinase; ERK1/ERK2 (Homo sapiens) (UniProt P27361+P28482); assay: Inhibition of ERK1/2 phosphorylation at Thr202/Tyr204 in human HeLa cells at 1 uM after 3 hrs by Western blotting analysis; assay type: cell-based
Chain of Mitogen-activated protein kinase; ERK1/ERK2 (Homo sapiens) (P27361 whole entry, looked up): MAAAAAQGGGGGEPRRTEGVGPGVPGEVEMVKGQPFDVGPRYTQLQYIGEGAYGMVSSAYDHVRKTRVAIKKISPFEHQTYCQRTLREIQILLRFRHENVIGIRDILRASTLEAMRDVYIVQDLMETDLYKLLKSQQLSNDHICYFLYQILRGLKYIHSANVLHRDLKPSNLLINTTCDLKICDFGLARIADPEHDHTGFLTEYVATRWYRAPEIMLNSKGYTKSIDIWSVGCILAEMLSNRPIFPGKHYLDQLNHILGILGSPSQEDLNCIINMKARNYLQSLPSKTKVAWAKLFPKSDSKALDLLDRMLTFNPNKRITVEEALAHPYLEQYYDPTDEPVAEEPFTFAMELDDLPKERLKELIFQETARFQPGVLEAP
Chain of Mitogen-activated protein kinase; ERK1/ERK2 (Homo sapiens) (P28482 whole entry, looked up): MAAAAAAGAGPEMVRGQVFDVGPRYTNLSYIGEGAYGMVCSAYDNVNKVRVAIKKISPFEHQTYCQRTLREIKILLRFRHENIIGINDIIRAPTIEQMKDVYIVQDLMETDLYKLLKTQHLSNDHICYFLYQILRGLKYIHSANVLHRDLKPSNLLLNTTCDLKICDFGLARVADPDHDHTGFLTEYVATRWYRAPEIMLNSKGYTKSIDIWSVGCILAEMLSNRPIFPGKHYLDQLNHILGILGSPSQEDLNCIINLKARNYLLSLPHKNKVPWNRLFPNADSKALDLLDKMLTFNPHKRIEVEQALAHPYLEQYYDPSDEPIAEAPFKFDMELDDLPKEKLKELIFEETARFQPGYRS
Method in brief: (§3)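 HeLa cells in RPMI 1640 with 10% FBS, treated 3 h at 1 μM. Lysates centrifuged 15,000 × g 15 min; 80 μg protein per lane by SDS-PAGE, nitrocellulose transfer, phospho-specific and total primary antibodies, peroxidase anti-rabbit secondary, ECL chemiluminescence.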

HT-29 [5] = assay: Induction of apoptosis in human HT-29 cells assessed as increase in early apoptotic cells after 24 hrs by annexin-V-FLUOS and propidium iodide staining based flow cytometry (reference value: 3.9%); assay type: functional
[6] = Cytotoxicity against human ovarian cancer cells after 48 hrs; assay type: functional; details: Cancer cell lines; method in brief: as §1
HT-29 [7] = assay: Cell cycle arrest in human HT-29 cells assessed as increase of cell population at G2/M phase at 500 nM after 24 hrs by flow cytometry; assay type: functional, cell-based
Method in brief: (§4)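 HT-29 cells in RPMI 1640 with 10% FBS, 2 mM L-glutamine, 37 °C, 5% CO2; treated 24 h, DMSO 0.01% in medium. Fixed in 70% ethanol at −20 °C ≥12 h, RNase A (10 μg/mL) 30 min at 37 °C, DNA stained with PI (50 μg/mL), flow cytometry; one experiment representative of three.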

HT-29 [8] = assay: Induction of apoptosis in human HT-29 cells assessed as increase in BAX level in mitochondria after 24 hrs by confocal laser microscopic analysis; assay type: functional, cell-based
Method in brief: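 HT-29 cells treated 24 h with 500 nM; loaded with 150 nM MitoTracker Red CM-H2XRos for 10 min at 37 °C, then fixed, permeabilized, probed with anti-Bax plus FITC secondary (1 h each, room temperature). Confocal microscopy; colocalization with mitochondria seen as orange pixels.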

HT-29 [9] = assay: Induction of apoptosis in human HT-29 cells assessed as increase in mitochondrial ROS production by dihydroethidium staining based flow cytometry; assay type: functional, cell-based
Method in brief: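 ROS read-out: HT-29 cells treated 24 h with 500 nM, then loaded with 5 μM dihydroethidium for 30 min at 37 °C; superoxide-derived red fluorescence measured by flow cytometry with logarithmic amplification; representative of three to five experiments.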

[10] = Cytotoxicity against human prostate cancer cells after 48 hrs; assay type: functional; details: Cancer cell lines
Method in brief: (§5)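 NCI 60-cell panel (subpanels include leukemia and prostate). […] Percent growth relative to untreated control; some repeats averaged over two experiments.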

[11] = Cytotoxicity against human leukemia cells after 48 hrs; assay type: functional; details: Leukemia cell; method in brief: as §5
[12] = target: c-Jun N-terminal kinase, JNK (Homo sapiens) (UniProt P45983+P53779+P45984); assay: Inhibition of JNK phosphorylation at Thr183/Tyr185 in human HeLa cells at 1 uM after 3 hrs by Western blotting analysis; assay type: cell-based; method in brief: as §3
[13] = Cytotoxicity against human COLON cells after 48 hrs; assay type: functional; method in brief: as §1
HT-29 [14] = assay: Induction of apoptosis in human HT-29 cells at 100 nM after 24 hrs by trypan blue exclusion assay; assay type: functional, cell-based
Method in brief: (§6)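 HT-29 cells plated at 2×10^4 cells/cm2, treated 24 h in triplicate (DMSO 0.01%; DMSO-only controls); viable cells counted by trypan blue exclusion; mean ± s.e.m. of three determinations.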

[15] = Cytotoxicity against human CNS cancer cells after 48 hrs; assay type: functional; details: Cancer cell lines; method in brief: as §1
[16] = Cytotoxicity against human melanoma cells after 48 hrs; assay type: functional; details: Melanoma cell; method in brief: as §1
[17] = Cytotoxicity against human renal cancer cells after 48 hrs; assay type: functional; details: Cancer cell lines; method in brief: as §1
HT-29 [18] = assay: Induction of apoptosis in human HT-29 cells assessed as loss of mitochondrial membrane potential after 24 hrs by DiOC6 staining based fluorescence assay; assay type: functional, cell-based
Method in brief: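 Following 24 h treatment at 500 nM, HT-29 cells (1×10^6/mL) were stained with 4 nM DiOC6 for 40 min at 37 °C in the dark, counterstained with PI 5 μg/mL to exclude dead cells; fluorescence by flow cytometry; representative of three to five experiments.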

HT-29 [19] = assay: Induction of apoptosis in human HT-29 cells assessed as chromatin condensation by propidium iodide staining method; assay type: functional, cell-based; method in brief: as §2
HT-29 [20] = assay: Induction of apoptosis in human HT-29 cells at 500 nM after 24 hrs by trypan blue exclusion assay; assay type: functional, cell-based; method in brief: as §6
HT-29 [21] = assay: Induction of apoptosis in human HT-29 cells assessed as increase in caspase activity at 500 nM after 48 hrs by fluorometry; assay type: functional, cell-based
Method in brief: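 Cells exposed 48 h to 500 nM; DEVD-cleaving caspase (DEVDase) activity measured fluorometrically in cell extracts; mean ± s.e.m. of four determinations.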

NSCLC = assay: Cytotoxicity against human NSCLC cells after 48 hrs; assay type: functional; method in brief: as §1
HT-29 [22] = assay: Induction of cell cycle arrest in human HT-29 cells assessed as increase in p21 expression after 24 hrs by immunofluorescence confocal microscopy; assay type: functional, cell-based
Method in brief: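 On coverslips, HT-29 cells were treated 24 h, fixed with 3% paraformaldehyde, permeabilized with 70% ice-cold ethanol, stained with anti-p21 then FITC secondary (1 h, room temperature each), nuclei counterstained with PI; confocal microscopy; representative of three experiments.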

[23] = target: AMP-activated protein kinase, AMPK (Homo sapiens) (UniProt P54646+O43741+P54619+Q9UGJ0+Q9Y478+Q13131+Q9UGI9); assay: Inhibition of AMPK phosphorylation at Thr172 in human HeLa cells at 1 uM after 3 hrs by Western blotting analysis; assay type: cell-based; method in brief: as §3
[24] = target: Serine/threonine-protein kinase mTOR (Homo sapiens) (UniProt P42345); assay: Inhibition of mTOR phosphorylation at ser2448 in human HeLa cells at 1 uM after 3 hrs by Western blotting analysis; assay type: cell-based; method in brief: as §3
HeLa = assay: Inhibition of Akt phosphorylation at ser473 in human HeLa cells at 1 uM after 3 hrs by Western blotting analysis; assay type: cell-based; method in brief: as §3
[25] = target: MAP kinase p38 (Homo sapiens) (UniProt O15264+Q15759+Q16539+P53778); assay: Inhibition of p38 phosphorylation at Thr180/Tyr182 in human HeLa cells at 1 uM after 3 hrs by Western blotting analysis; assay type: cell-based; method in brief: as §3
HT-29 [26] = assay: Cell cycle arrest in human HT-29 cells assessed as increase of cell population at G2/M phase at 100 nM after 24 hrs by flow cytometry; assay type: functional, cell-based; method in brief: as §4
[27] = read-out: LC50 (the source's name)

## Cc1cn2c(/C=C3/C(=O)Nc4c3ccc3ccccc43)c(C)nc2s1
[1]
  IC50: 5.3 µM
[2]
  GI50: 0.18 µM
  LC50: 50.1 µM
  TGI: 5.62 µM
HT-29 [3]
  Activity: Active
Bos taurus
  inhibition: 49%
[4]
  inhibition: inactive
HT-29 [5]
  Activity: 12.5%
[6]
  GI50: 0.85 µM
  LC50 (concentration killing 50% of starting cells): 74.1 µM
  TGI: 14.1 µM
HT-29 [7]
  Activity: Active
HT-29 [8]
  Activity: Active
HT-29 [9]
  Activity: Active
[10]
  GI50: 0.21 µM
  TGI: 16.2 µM
[11]
  TGI: 53.7 µM
[12]
  inhibition: inactive
[13]
  GI50: 0.11 µM
  TGI: 58.9 µM
HT-29 [14]
  Activity: Active
[15]
  GI50: 0.17 µM
  LC50: 74.1 µM
  TGI: 5.37 µM
[16]
  GI50: 0.14 µM
  TGI: 50.1 µM
[17]
  GI50: 0.23 µM
  TGI: 12 µM
[17]; [27]
  CC50: 70.8 µM
HT-29 [18]
  Activity: Active
HT-29 [19]
  Activity: Active
HT-29 [20]
  Activity: Active
HT-29 [21]
  Activity: Active
NSCLC
  GI50: 0.31 µM
  LC50: 93.3 µM
  TGI: 28.2 µM
HT-29 [22]
  Activity: Active
[23]
  inhibition: inactive
[24]
  inhibition: inactive
HeLa
  inhibition: inactive
[25]
  inhibition: inactive

## COc1ccc2c(c1)C(=Cc1c(OC)nc3sccn13)C(=O)N2 (mixture of isomers)
[1]
  IC50: 2.9 µM
[2]
  GI50: 0.17 µM
  TGI: 34.7 µM
HT-29 [3]
  Activity: Active
Bos taurus
  inhibition: 62%
[4]
  inhibition: Active
HT-29 [5]
  Activity: 27%
[6]
  GI50: 0.1 µM
  TGI: 12 µM
[10]
  GI50: 0.05 µM
  TGI: 40.7 µM
[11]
  GI50: 0.02 µM
  LC50 (concentration killing 50% of cells): 91.2 µM
  TGI: 4.57 µM
[12]
  inhibition: Active
[13]
  LC50 (concentration giving 50% net cell kill): 66.1 µM
  TGI: 7.59 µM
HT-29 [14]
  Activity: Active
[15]
  GI50: 0.04 µM
  TGI: 15.5 µM
[16]
  GI50: 0.04 µM
  TGI: 20.9 µM
[16]; [27]
  CC50: 81.3 µM
[17]
  GI50: 0.14 µM
  TGI: 31.6 µM
HT-29 [19]
  Activity: Active
HT-29 [26]
  Activity: Active
HT-29 [21]
  Activity: Active
NSCLC
  GI50: 0.16 µM
  TGI: 44.7 µM
HT-29 [22]
  Activity: Active
[23]
  inhibition: Active
[24]
  inhibition: inactive
HeLa
  inhibition: Active
[25]
  inhibition: Active
